Source: ChEMBL document CHEMBL3763056, “O-alkylhydroxylamines as rationally-designed mechanism-based inhibitors of indoleamine 2,3-dioxygenase-1” (Eur J Med Chem, 2016)
The source made the active and inactive calls. No cut-off for these calls is given here.

Assays:
[1] = biological target: T1, Indoleamine 2,3-dioxygenase 1 (Homo sapiens, UniProt P14902); assay: Inhibition of recombinant human IDO1 assessed as reduction in kynurenine production using L-tryptophan as substrate after 60 mins by microplate reader method
Target sequence in this assay (P14902 whole entry): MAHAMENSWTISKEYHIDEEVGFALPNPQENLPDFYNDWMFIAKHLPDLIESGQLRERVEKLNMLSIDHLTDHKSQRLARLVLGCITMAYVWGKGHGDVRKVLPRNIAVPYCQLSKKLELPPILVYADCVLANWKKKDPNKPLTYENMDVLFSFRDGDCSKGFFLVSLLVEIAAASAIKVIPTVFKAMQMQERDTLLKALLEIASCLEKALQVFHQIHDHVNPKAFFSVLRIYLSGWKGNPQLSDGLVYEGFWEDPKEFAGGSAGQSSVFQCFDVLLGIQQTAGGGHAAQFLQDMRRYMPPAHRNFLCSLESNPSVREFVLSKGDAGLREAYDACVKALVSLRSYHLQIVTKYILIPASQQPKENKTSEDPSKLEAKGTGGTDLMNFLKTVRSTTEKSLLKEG

[2] = biological target: T1, Indoleamine 2,3-dioxygenase 1; conditions: 110 to 990 nM
Target sequence in this assay (P14902 whole entry, looked up): as the sequence (P14902 whole entry) above

[3] = biological target: T1, Indoleamine 2,3-dioxygenase 1; assay: Inhibition of doxycycline-induced human IDO1 expressed in Trex cells assessed as reduction in kynurenine production treated with 5-fold serial dilution beginning at 400 uM after 24 hrs by microtiter plate reader; type: cell-based
How it was run: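 T-Rex cells carrying tet-regulated human IDO1 cDNA seeded 10,000/well in DMEM + 10% FBS + 1% pen-strep; IDO1 induced with media containing 20 ng/mL doxycycline for 24 h. Media replaced by compound serial dilutions in DMEM + 10% FBS, Trp 100 μM. 24 h at 37 °C. TCA fixation, supernatant heated at 65 °C, Ehrlich's reagent, A490. Single run.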
Target sequence in this assay (P14902 whole entry): as above

[4] = biological target: T1, Indoleamine 2,3-dioxygenase 1; assay: Inhibition of recombinant human IDO1 assessed as reduction in kynurenine production using L-tryptophan as substrate after 60 mins by Michaelis-Menton plot analysis
How it was run: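 Purified recombinant human IDO1 (~27 nM) in 50 mM potassium phosphate pH 6.5 with 40 mM ascorbate, 400 μg/ml catalase and 20 μM methylene blue. For IC50, L-Trp at 100 μM (Km 80 μM). For Ki, inhibitor dilutions matrixed with L-Trp dilutions. 60 min at 37 °C, TCA stop, 65 °C for 15 min, Ehrlich's reagent, A490.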
Target sequence in this assay (P14902 whole entry): as above

[5] = biological target: T1, Indoleamine 2,3-dioxygenase 1; assay: Inhibition of IFN gamma induced human IDO1 in HeLa cells assessed as reduction in kynurenine production treated with 5-fold serial dilution beginning at 400 uM after 24 hrs by microtiter plate reader; type: cell-based
How it was run: (§1)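 HeLa cells seeded 10,000/well in DMEM + 10% FBS + 1% pen-strep; IDO1 induced with IFNγ (100 ng/mL final) for 24 h. Media discarded, wells rinsed, compound serial dilutions added in DMEM + 10% FBS with Trp adjusted to 100 μM. 24 h at 37 °C. TCA stop and fixation 1 h at 4 °C. Supernatant heated at 65 °C for 15 min, mixed with Ehrlich's reagent, read at 490 nm.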
Target sequence in this assay (P14902 whole entry): as above

HeLa = assay: Cytotoxicity against human HeLa cells assessed as cell viability upto 100 uM by sulforhodamine B assay; type: cell-based
How it was run: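 HeLa cells seeded at 10,000/well in DMEM + 10% FBS, IDO1 induced 24 h with IFNγ (100 ng/mL final), then compound serial dilutions in medium with 100 μM Trp for 24 h at 37 °C. Cells fixed with TCA 1 h at 4 °C, stained with 0.4% SRB 15 min, dye solubilized in 10 mM Tris; absorbance at 570 nm.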

Catalase = biological target: T2, Catalase (Homo sapiens, UniProt P04040); assay: Inhibition of catalase (unknown origin) using hydrogen peroxide as substrate
T2 sequence (P04040 whole entry): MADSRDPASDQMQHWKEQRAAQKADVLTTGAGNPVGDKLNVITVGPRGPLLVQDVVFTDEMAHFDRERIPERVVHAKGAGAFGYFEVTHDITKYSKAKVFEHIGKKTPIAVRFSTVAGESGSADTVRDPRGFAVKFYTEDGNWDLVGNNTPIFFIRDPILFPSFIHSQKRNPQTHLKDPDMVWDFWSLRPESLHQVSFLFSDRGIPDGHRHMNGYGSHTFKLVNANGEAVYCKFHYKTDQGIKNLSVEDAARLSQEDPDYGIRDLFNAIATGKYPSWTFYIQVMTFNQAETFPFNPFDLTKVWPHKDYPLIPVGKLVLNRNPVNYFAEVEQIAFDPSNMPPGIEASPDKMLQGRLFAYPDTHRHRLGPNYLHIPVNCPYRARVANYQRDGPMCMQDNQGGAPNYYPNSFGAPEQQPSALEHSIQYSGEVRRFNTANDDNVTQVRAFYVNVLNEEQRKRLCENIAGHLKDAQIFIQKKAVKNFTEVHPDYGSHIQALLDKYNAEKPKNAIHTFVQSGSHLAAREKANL

Cytochrome P450 3A4 = Cytochrome P450 3A4 (Homo sapiens, UniProt P08684); assay: Inhibition of CYP3A4 (unknown origin); type: ADME
[6] = biological target: T1, Indoleamine 2,3-dioxygenase 1; assay: Inhibition of IFN gamma induced human IDO1 in HeLa cells assessed as reduction in kynurenine production treated with 3-fold serial dilution beginning at 100 uM after 24 hrs by microtiter plate reader; type: cell-based; how it was run: as §1
Target sequence in this assay (P14902 whole entry): as the sequence (P14902 whole entry) above

Sequence of Cytochrome P450 3A4 (P08684 whole entry): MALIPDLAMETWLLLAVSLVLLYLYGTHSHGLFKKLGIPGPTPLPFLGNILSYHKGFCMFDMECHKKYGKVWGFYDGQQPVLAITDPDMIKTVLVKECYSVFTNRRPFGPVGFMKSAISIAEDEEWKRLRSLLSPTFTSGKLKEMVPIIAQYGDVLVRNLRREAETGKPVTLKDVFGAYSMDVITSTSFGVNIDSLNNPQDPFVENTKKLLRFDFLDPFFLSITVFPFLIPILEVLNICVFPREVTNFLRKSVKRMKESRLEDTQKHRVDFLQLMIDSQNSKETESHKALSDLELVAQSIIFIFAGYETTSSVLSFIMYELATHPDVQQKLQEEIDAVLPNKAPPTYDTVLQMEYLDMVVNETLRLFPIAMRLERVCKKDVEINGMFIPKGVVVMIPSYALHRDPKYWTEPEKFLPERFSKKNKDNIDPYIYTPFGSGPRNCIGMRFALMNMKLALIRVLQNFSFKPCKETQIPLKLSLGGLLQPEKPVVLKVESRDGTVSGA

NOCc1cccc(C(F)(F)F)c1 gave an IC50 [1] of 410 nM.

Work on COc1cccc(CON)c1 yielded an IC50 [1] of 9500 nM.

Work on O=C(NO)c1ccccc1 [BENZOHYDROXAMATE] yielded an IC50 [1] of 16000 nM.

With COc1cccc(CON)c1O the IC50 [1] was 55000 nM.

For COc1ccccc1CON, the IC50 [1] was 5400 nM.

With COc1ccc(CON)cc1 the IC50 [1] was 24000 nM.

For NOCc1cccc(F)c1, the IC50 [1] was 1000 nM.

NOCc1ccccc1O showed an IC50 [1] of 19000 nM.

NOCc1ccccc1 was tested, and the IC50 [1] was 810 nM.

NOCc1ccccc1I showed an IC50 [1] of 570 nM.

NOCc1ccc(C(F)(F)F)cc1F was tested, and the IC50 [1] was 1100 nM.

COc1ccc(OC)c(CON)c1 gave an IC50 [1] of 1700 nM.

NOCc1ccc(I)cc1Cl showed an IC50 [1] of 730 nM.

NOCc1ccccc1Cl gave an IC50 [1] of 630 nM.

For NOC/C=C/c1ccccc1, the IC50 [1] was 7100 nM.

For NOCCCc1ccccc1, the IC50 [1] was 82000 nM.

In the case of NOCc1cc(Cl)cc(Cl)c1, the IC50 [1] is reported as 900 nM.

NOCc1cc(Br)cc(Br)c1 was tested, and the IC50 [1] was 4200 nM.

In the case of NOCc1ccc(O)cc1, the IC50 [1] is reported as 61000 nM.

NOCc1cccc(Cl)c1Cl showed an IC50 [1] of 450 nM.

With NOCc1ccc(Cl)c(Cl)c1 the IC50 [1] was 2100 nM.

For Cc1cccc(CON)c1, the IC50 [1] was 2700 nM.

NOCc1ccc(Br)cc1 was tested, and the IC50 [1] was 1600 nM.

For NOC(c1ccccc1)C1CC1 (stereo unspecified), the IC50 [1] was 5200 nM.

In the case of NOC1Cc2ccccc2C1, the IC50 [1] is reported as 10000 nM.

With Cl.NOCc1ccc(I)cc1 the inhibition [2] was “Active”, the IC50 [3] was 180 nM and the Ki [4] was 164 nM. For the same compound, the IC50 [5] was 82 nM, the Activity (HeLa) was “Non-toxic” and the IC50 (Catalase) was > 100000 nM. For the same compound, the IC50 (Cytochrome P450 3A4) was 7200 nM and the IC50 [1] was 220 nM.

Work on NOCc1ccc([N+](=O)[O-])cc1 yielded an IC50 [1] of 2700 nM.

In the case of NOCc1ccc(C(F)(F)F)cc1, the IC50 [1] is reported as 8900 nM.

With NOCc1ccc(Cl)cc1 the IC50 [1] was 1300 nM.

For NOCc1cc(F)cc(F)c1, the IC50 [1] was 3400 nM.

With ONCc1ccccc1 the IC50 [1] was 6000 nM.

With Cl.NOCc1cccc(Cl)c1 the IC50 [6] was 134 nM, the inhibition [2] was “Active” and the IC50 [3] was 77 nM. For the same compound, the Ki [4] was 154 nM, the IC50 [5] was 114 nM and the Activity (HeLa) was “Non-toxic”. The IC50 (Catalase) was > 100000 nM, the IC50 (Cytochrome P450 3A4) was 15000 nM and the IC50 [1] was 300 nM.

In the case of NOCc1ccc(F)cc1, the IC50 [1] is reported as 980 nM.

NOCc1cc(C(F)(F)F)cc(C(F)(F)F)c1 was tested, and the IC50 [1] was 4600 nM.

NOCc1ccccc1Br was tested, and the IC50 [1] was 1600 nM.

Compound NOC1CCc2ccccc21 (stereo unspecified) has an IC50 [1] of 26000 nM.

In the case of NOCc1ccc(Cl)cc1Cl, the IC50 [1] is reported as 630 nM.

ONc1ccccc1 gave an IC50 [1] of 9200 nM.

For NOCc1ccc(-c2ccccc2)cc1, the IC50 [1] was 12000 nM.

NOCc1ccc(F)cc1F showed an IC50 [1] of 1400 nM.

With NNc1ccccc1 [PHENYLHYDRAZINE] the IC50 [1] was 230 nM.

In the case of NOCc1cccc(Br)c1, the IC50 [1] is reported as 320 nM.

For NOCc1cccc(I)c1, the IC50 [1] was 340 nM.

NOCc1ccccc1F showed an IC50 [1] of 1400 nM.

Compound NOCc1cc(C(F)(F)F)ccc1F has an IC50 [1] of 570 nM.

With NOCc1ccc(F)cc1C(F)(F)F the IC50 [1] was 2400 nM.

Work on NNCc1ccccc1 [BENZYLHYDRAZINE] yielded an IC50 [1] of 71000 nM.

With NOC1CCCc2ccccc21 (stereo unspecified) the IC50 [1] was 10000 nM.

CC(C)c1ccc(CON)cc1 was tested, and the IC50 [1] was 15000 nM.

In the case of NOCc1ccccc1C(F)(F)F, the IC50 [1] is reported as 2500 nM.

NOCc1ccc(Cl)c(C(F)(F)F)c1 gave an IC50 [1] of 490 nM.
